Bioassay records from PubChem BioAssay.
Most compounds without a hit are left out; they make up all but 11% or so of the library.
S1P1 ag-PAM = agonists and agonism potentiators of human S1P1 receptor. S1P1 CRE-bla cells, forskolin, beta-lactamase FRET, potentiator mode; S1P1 agonist co-added at EC20, 2 nM; 100% = saturating reference agonist, 0% = basal. AID 449. P21453. actives 0.57% (n = 56,000). activation, % at 9.5 µM;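 active = activation above a cutoff set at the mean activation of all tested compounds plus 3 SD, cut at about 54% in these data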;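 note: forskolin at 4 µM as EC80 and the EC20 agonist is SEW2871; 100% = SEW2871 at its EC100 plus forskolin at EC80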
S1P3 ag = activates the human S1P3 receptor; Q99500; S1P3 NFAT-BLA reporter cells, agonism, FRET ratio; relative to 1 µM S1P, basal subtracted; activation, % at 4.5 µM; actives 0.1% (n = 60,000); AID 373;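 active = activation above the screen-wide mean plus 3 SD, cut at about 4.5% in these data, passing the limit was not always enough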
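material = human S1P3 NFAT-BLA reporter CHO cells | schedule = 4 h compound at 37 °C, 2 h substrate at RT | measured by = fluorescent BLA substrate, ex 405 nm, em 460/535 nm ratio | controls = 1 µM S1P reference | replication = primary once, confirmation triplicate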
M1 ag = M1 muscarinic receptor agonism | actives 3% (n = 64,000) | B-score at 10 µM | CHO-M1 cells, Fluo-4 calcium fluorescence, agonist mode; active compounds read high | AID 626;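 active = fluorescence rise, raw or as B-score row- and column-corrected plate score, outside the 99.7% band of its plate's samples, either direction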
D1 mod = D1 dopamine receptor (human) allosteric modulation | P21728 | HEK293 D1, CRE-luciferase, dopamine EC30 potentiation; actives deviate in either direction | B-score at 10 µM | actives 5.9% (n = 58,000) | AID 641;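 active = luminescence count or its row- and column-corrected plate score outside the 99.7% band of the plate's sample wells, on either side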
Target sequence (P21728 whole entry, looked up): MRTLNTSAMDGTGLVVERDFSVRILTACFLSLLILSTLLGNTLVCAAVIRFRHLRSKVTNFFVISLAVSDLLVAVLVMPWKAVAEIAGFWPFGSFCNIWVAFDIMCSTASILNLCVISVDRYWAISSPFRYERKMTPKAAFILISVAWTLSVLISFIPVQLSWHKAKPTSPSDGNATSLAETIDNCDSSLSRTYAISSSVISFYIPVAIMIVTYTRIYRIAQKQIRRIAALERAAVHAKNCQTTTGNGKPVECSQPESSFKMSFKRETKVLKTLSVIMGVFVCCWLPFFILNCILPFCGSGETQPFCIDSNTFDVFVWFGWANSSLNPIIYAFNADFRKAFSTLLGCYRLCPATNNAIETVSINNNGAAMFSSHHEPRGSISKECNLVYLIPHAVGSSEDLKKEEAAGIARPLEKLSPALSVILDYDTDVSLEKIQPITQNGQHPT
TNAP act DEA = activates human TNAP at intermediate phosphate acceptor concentration. P05186. purified TNAP, CDP-star luminescence, 100 mM DEA, 30 min; active compounds read high; scale: 0 levamisole-inhibited, 1 vehicle-only enzyme. activation factor at 20 µM. 64,000 tested, under 10 active. AID 813;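 active = activation factor of at least 2 at 20 µM, relative to controls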
M1 antagonist = blocks the rat M1 muscarinic receptor response to acetylcholine. P08482. CHO-M1 cells, Fluo-4 calcium, ACh EC80 antagonist mode; active compounds read low. actives 3.4% (n = 64,000). B-score at 10 µM;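 active = calcium fluorescence response, raw or row-and-column corrected B-score, differing from the plate sample mean either way at a set confidence level, mostly lower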
Numbers without * were called inactive.

Screening COc1ccc(C2CC(c3ccccc3)Nc3nc(N)nn32)cc1 (stereo not given) returned S1P1 ag-PAM -4, S1P3 ag -4, M1 ag 0.68, TNAP act DEA 0.9 and M1 antagonist -0.0047.
Cc1ccccc1-n1c(SCc2ccccn2)nc2n[nH]c(C)c2c1=N was read as S1P1 ag-PAM -22, S1P3 ag 0, M1 ag -0.44, D1 mod 2.3 and M1 antagonist -0.9.
CC(=O)Nc1sc2c(c1CN1CCN(c3ccccn3)CC1)CCCC2 was read as S1P1 ag-PAM 15, S1P3 ag -1, M1 ag -0.3, D1 mod -3.3*, TNAP act DEA 0.9 and M1 antagonist -0.53.
Screening CCOc1cc(S(=O)(=O)N2CCCCC2)ccc1Cl returned S1P1 ag-PAM 24, S1P3 ag -1, D1 mod -4* and TNAP act DEA 1.
For COc1ccc(-n2c(SCCC(=O)O)nnc2-c2ccncc2)cc1 the results were S1P1 ag-PAM -8, S1P3 ag 0, M1 ag -0.068, D1 mod -1.2, TNAP act DEA 1 and M1 antagonist -0.051.
Screening CN1CC(=O)NC1=NC(=O)C12CC3CC(CC(C3)C1)C2 returned S1P1 ag-PAM -1, S1P3 ag -1, M1 ag 0.052, D1 mod -0.43, TNAP act DEA 0.9 and M1 antagonist -0.0018.
O=C(CSc1nnc(Cc2ccccc2)o1)Nc1ccc(Br)cn1 was read as S1P1 ag-PAM 2, S1P3 ag 0, M1 ag -0.86, D1 mod -0.53, TNAP act DEA 0.9 and M1 antagonist -0.11.
`Cc1oc2cc(O)cc(O)c2c(=O)c1-c1ccc2c(c1)OCCCO2` gave S1P1 ag-PAM 93*, S1P3 ag -1, M1 ag -0.89, D1 mod 0.57, TNAP act DEA 1 and M1 antagonist 0.45.
CN=c1scc(C)n1/N=C/c1ccc2c(c1)OCO2 was read as S1P1 ag-PAM -13, S1P3 ag 0, M1 ag 0.8, D1 mod -3.2*, TNAP act DEA 0.9 and M1 antagonist -0.11.
For COC(=O)c1ccccc1NC(=O)CN(C)S(=O)(=O)c1cc(C)ccc1OC the results were S1P1 ag-PAM -12, S1P3 ag 0, M1 ag 0.7, D1 mod -0.39, TNAP act DEA 0.9 and M1 antagonist 0.27.
Screening O=C(CCn1nnc2ccccc2c1=O)NCC1CCC(C(=O)O)CC1 (stereo not given) returned S1P1 ag-PAM -28, S1P3 ag -1, M1 ag 0.27, D1 mod 0.38, TNAP act DEA 0.9 and M1 antagonist -0.11.
Screening CN1CCN(c2c3c(c(C#N)c4nc5ccccc5n24)CCCC3)CC1 returned S1P1 ag-PAM -16, S1P3 ag -1, M1 ag -0.93, TNAP act DEA 0.9 and M1 antagonist -0.76.
`CCOC(=O)c1c(N)sc(C(=O)Nc2ccc3c(c2)OCO3)c1C` gave S1P3 ag 0, M1 ag 1.2, D1 mod -4.4*, TNAP act DEA 0.8 and M1 antagonist -0.29.
`CN1CCN(c2ccc(NC(=O)c3ccccc3Br)cc2)CC1` gave S1P1 ag-PAM -2, S1P3 ag 0, M1 ag 0.31, D1 mod -4.6*, TNAP act DEA 1 and M1 antagonist -0.13.
Cc1sc(NC(=O)CSc2nnc(C)c(=O)[nH]2)c(C#N)c1C was read as S1P1 ag-PAM -9, S1P3 ag -1, M1 ag 0.48, D1 mod -0.22, TNAP act DEA 0.9 and M1 antagonist 0.022.
For COc1cc(N2CCCC2)c(OC)cc1/C=c1/sc2nc3ccccc3n2c1=O the results were S1P1 ag-PAM -9, S1P3 ag -4, M1 ag 13*, D1 mod 0.13, TNAP act DEA 0.8 and M1 antagonist 0.27.
Screening COc1ccc2c(c1OC)C(=O)N(c1cccc(C(F)(F)F)c1)C2 returned S1P1 ag-PAM -8, S1P3 ag 0, M1 ag 0.69, D1 mod -2.7*, TNAP act DEA 1 and M1 antagonist 0.85.
For CC1(C)CC(=O)C=C(NCCc2ccc(S(N)(=O)=O)cc2)C1 the results were S1P3 ag 0, M1 ag -0.38, D1 mod 0.55, TNAP act DEA 0.9 and M1 antagonist 0.27.
CCN1CC=C2C(C#N)=C(N)C(C#N)(C#N)C(c3cc(Cl)ccc3Cl)C2C1 (stereo not given) was read as S1P1 ag-PAM 5, S1P3 ag 2, M1 ag 35*, D1 mod -1.1, TNAP act DEA 0.8 and M1 antagonist 0.4.
C=CCn1sc(=N)c(C#N)c1N was read as S1P1 ag-PAM 4, S1P3 ag 0, M1 ag -0.16, TNAP act DEA 0.9 and M1 antagonist -0.085.
Screening COc1ccc2nc(NC(=O)c3ccoc3C)sc2c1 returned S1P1 ag-PAM 6, S1P3 ag -1, M1 ag -0.2, D1 mod -4.3*, TNAP act DEA 0.9 and M1 antagonist 0.066.
`CCOC(=O)c1oc2cc(O)c(CC)cc2c(=O)c1-c1ccc2c(c1)OCCO2` gave S1P1 ag-PAM 67, S1P3 ag 1, M1 ag 0.45, D1 mod -0.22, TNAP act DEA 0.9 and M1 antagonist 0.43.
`CCn1cc(SCC(=O)NCC2CCCO2)c2ccccc21` (stereo not given) gave S1P1 ag-PAM 12, S1P3 ag -1, M1 ag 2.1e-05, D1 mod 0.67, TNAP act DEA 0.9 and M1 antagonist 0.65.
`c1ccc2c(c1)OCC(c1nn3c(Cn4nnc5ccccc54)nnc3s1)O2` (stereo not given) gave S1P3 ag -1, M1 ag -3.2*, D1 mod 0.32, TNAP act DEA 0.9 and M1 antagonist -0.25.
Cc1ccc(C)c(N2CCN(C(=O)c3ccc(NS(=O)(=O)c4c(C)noc4C)cc3)CC2)c1 was read as S1P1 ag-PAM -58, S1P3 ag 0, M1 ag 0.09, D1 mod -0.84, TNAP act DEA 1 and M1 antagonist 2.2*.
`COCCN1Cc2cccc(C(=O)Nc3ccc(S(=O)(=O)N4CCCCC4)cc3)c2C1=O` gave S1P1 ag-PAM -3, S1P3 ag 0, D1 mod 6.8* and TNAP act DEA 0.9.
For O=C(CCN1CCc2ccccc21)c1ccc2c(c1)OCCO2 the results were S1P1 ag-PAM 32, S1P3 ag -5, M1 ag -0.94, TNAP act DEA 0.7 and M1 antagonist 0.15.
Screening O=C(O)CCCCCNC(=O)CCn1nnc2ccccc2c1=O returned S1P1 ag-PAM -26, S1P3 ag -2, M1 ag 0.056, D1 mod -0.31, TNAP act DEA 1 and M1 antagonist 1.6*.
